These results are taken from ChEMBL document CHEMBL3785002, “Lead optimization of the VU0486321 series of mGlu1 PAMs. Part 3. Engineering plasma stability by discovery and optimization of isoindolinone analogs” (Bioorg Med Chem Lett, 2016).

Data set [1] can be described thus: Fraction unbound in human plasma. Format: ADME, cell-free.
The target of data set [2] is T1, Metabotropic glutamate receptor 1 (Homo sapiens, UniProt Q13255). The experiment in a line: Positive allosteric modulatory activity at human mGlu1 receptor expressed in wild type T-Rex293 cells assessed as increase in glutamate-induced calcium mobilization pre-incubated for 2.5 mins before glutamate stimulation for 1 min. Format: functional, cell-based. To be noted: for pEC50: read-out: EC50; for EC50: read-out: pEC50 (converted). The method in brief: (§1)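 Tetracycline-inducible human mGlu1 WT T-REx-293 cells were induced overnight with 50 ng/mL tetracycline in dialyzed-FBS medium. Cells were loaded with 1.15 μM Fluo-4 AM in HBSS/20 mM HEPES/2.5 mM probenecid for 45 min at 37 °C. Compounds (half-log series in DMSO) were added for 2.5 min, then an EC20 of glutamate for 1 min. Calcium flux was read on Flexstation; ECmax glutamate served as reference. n=3 in triplicate.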
Target sequence in this assay (Q13255 whole entry): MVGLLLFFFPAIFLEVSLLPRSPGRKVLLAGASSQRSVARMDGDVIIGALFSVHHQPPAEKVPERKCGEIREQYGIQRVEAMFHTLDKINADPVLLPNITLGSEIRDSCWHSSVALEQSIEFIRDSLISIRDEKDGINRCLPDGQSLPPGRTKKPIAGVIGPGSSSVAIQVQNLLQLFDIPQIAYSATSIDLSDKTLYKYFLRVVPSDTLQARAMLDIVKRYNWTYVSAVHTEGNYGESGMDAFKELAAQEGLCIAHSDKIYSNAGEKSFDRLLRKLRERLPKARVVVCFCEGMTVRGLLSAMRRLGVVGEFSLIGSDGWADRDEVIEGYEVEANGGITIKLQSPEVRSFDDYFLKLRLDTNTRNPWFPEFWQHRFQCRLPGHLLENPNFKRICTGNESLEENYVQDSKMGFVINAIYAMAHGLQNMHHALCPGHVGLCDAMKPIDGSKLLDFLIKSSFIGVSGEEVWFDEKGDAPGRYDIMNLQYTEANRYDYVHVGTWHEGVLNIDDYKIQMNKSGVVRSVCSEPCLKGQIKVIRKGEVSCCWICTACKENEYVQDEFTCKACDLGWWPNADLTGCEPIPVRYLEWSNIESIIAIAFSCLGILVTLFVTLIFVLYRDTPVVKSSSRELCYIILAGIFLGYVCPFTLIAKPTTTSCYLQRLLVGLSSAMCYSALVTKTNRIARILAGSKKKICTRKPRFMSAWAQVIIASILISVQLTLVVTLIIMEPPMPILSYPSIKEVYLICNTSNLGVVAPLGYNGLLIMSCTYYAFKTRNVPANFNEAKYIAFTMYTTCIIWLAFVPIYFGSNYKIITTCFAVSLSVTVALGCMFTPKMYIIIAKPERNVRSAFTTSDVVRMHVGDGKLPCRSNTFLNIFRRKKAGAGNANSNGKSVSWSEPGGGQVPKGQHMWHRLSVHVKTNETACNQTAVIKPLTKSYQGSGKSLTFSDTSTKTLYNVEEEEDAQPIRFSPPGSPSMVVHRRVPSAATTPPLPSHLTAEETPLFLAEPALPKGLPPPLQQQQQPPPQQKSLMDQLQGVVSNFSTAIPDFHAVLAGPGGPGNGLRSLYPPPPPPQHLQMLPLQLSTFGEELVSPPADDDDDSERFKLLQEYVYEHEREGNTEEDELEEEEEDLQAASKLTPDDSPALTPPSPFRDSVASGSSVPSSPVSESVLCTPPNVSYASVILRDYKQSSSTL
On the technique in general: Calcium flux is commonly read through the fluorescence of an indicator in the cells.

Data set [3] can be described thus: Fraction unbound in rat plasma. Format: ADME, cell-free.
Data set [4] has as its target T1, Metabotropic glutamate receptor 1. The experiment in a line: Positive allosteric modulatory activity at human mGlu1 receptor expressed in wild type T-Rex293 cells assessed as increase in glutamate-induced calcium mobilization pre-incubated for 2.5 mins before glutamate stimulation for 1 min relative to glutamate alone. Format: functional, cell-based. The method, boiled down: as §1
Target sequence in this assay (Q13255 19-1194 limits assumed): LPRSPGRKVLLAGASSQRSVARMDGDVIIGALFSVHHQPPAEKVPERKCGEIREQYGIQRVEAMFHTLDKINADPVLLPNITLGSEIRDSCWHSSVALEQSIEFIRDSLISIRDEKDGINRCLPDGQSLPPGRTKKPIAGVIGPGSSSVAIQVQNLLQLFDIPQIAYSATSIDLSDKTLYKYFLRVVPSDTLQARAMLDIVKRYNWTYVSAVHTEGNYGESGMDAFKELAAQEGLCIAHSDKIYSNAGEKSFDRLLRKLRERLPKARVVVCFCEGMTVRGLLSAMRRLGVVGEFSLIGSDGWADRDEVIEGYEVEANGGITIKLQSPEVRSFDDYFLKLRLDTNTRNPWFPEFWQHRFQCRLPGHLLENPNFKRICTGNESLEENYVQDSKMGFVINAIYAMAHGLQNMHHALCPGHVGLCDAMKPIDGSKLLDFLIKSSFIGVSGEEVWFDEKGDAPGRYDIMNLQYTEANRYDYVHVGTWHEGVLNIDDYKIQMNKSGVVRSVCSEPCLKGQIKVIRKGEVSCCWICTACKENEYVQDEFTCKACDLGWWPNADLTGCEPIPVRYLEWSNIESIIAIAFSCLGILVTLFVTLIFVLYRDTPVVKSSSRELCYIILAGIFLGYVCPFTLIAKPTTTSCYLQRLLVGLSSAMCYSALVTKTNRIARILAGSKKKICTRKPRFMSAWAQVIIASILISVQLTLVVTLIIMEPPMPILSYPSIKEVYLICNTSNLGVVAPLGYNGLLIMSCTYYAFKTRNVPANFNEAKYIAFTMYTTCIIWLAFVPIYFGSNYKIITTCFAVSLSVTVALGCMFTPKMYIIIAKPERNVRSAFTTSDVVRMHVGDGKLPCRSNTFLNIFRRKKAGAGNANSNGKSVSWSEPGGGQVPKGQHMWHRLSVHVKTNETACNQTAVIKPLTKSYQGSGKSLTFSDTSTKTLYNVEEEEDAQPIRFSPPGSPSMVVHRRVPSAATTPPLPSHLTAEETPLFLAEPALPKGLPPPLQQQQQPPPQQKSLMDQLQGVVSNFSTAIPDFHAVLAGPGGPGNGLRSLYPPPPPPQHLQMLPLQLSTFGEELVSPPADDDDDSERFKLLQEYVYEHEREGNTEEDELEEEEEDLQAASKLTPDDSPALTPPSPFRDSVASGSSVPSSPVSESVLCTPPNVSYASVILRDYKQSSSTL

Data set [5] relates to Plasma. Briefly: Stability in rat plasma. Format: ADME, cell-free.
The test system of data set [6] is Plasma. Briefly: Stability in human plasma. Format: ADME, cell-free.
In a further data set the test system is T-Rex 293. Briefly: Selectivity ratio of EC50 for human mGlu4 receptor expressed in wild type T-Rex 293 cells to EC50 for human mGlu1 receptor expressed in wild type T-Rex 293 cells. Format: cell-based. Particulars: T-Rex293.
The target of data set [7] is Metabotropic glutamate receptor 4 (Homo sapiens, UniProt Q14833). Briefly: Positive allosteric modulatory activity at human mGlu4 receptor expressed in wild type T-Rex293 cells assessed as increase in glutamate-induced calcium mobilization pre-incubated for 2.5 mins before glutamate stimulation for 1 min. In kind it is functional, cell-based.
Metabotropic glutamate receptor 4, sequence (Q14833 whole entry): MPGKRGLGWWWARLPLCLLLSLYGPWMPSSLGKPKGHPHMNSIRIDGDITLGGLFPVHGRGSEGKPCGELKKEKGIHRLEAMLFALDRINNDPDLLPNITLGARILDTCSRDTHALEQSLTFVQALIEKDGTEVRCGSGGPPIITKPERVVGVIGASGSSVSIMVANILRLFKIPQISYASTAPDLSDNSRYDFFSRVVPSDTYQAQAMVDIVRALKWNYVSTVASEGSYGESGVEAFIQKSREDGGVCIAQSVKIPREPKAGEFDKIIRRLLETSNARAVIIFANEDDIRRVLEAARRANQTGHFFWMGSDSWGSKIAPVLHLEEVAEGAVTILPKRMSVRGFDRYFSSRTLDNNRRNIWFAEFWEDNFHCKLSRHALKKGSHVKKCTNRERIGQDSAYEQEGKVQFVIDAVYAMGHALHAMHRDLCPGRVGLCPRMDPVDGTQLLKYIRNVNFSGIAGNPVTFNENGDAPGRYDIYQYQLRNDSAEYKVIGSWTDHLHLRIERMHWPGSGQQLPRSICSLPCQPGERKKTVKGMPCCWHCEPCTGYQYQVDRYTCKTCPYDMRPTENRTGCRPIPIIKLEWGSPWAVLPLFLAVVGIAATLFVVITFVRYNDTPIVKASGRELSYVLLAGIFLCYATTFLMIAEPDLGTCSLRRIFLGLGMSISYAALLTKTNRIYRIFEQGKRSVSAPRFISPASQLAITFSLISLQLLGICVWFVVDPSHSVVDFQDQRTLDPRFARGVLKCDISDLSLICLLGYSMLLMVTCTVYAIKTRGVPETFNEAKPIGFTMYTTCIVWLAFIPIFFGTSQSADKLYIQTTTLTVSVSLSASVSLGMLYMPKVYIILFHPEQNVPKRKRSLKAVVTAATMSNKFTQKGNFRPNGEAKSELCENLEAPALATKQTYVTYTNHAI

The structures appear in SMILES notation. pEC50: −log10 of the molar value.

In general, fraction unbound refers to free concentration divided by total concentration. Read a high fraction unbound as weak binding. Usually pEC50 stands for the EC50 on a negative log10 scale, so that one unit is a factor of ten. In the case of `Cc1ccoc1C(=O)Nc1ccc(N2Cc3c(cccc3C(F)(F)F)C2=O)c(Cl)c1`, the unbound share (fraction unbound) in data set [1] and in data set [3] was below 0.01 throughout. Also, the pEC50 in data set [2] is 5.95. Moreover, in data set [4], the %max was 105%.
Turning to `Cc1ccoc1C(=O)Nc1ccc(N2Cc3cccc(Cl)c3C2=O)c(Cl)c1`, the unbound share (fraction unbound) in data set [1] and in data set [3] was below 0.01 in each case. For the same compound, the pEC50 in data set [2] was 6.32. For the same compound, the %max in data set [4] stood at 108%.
On to `COc1cccc2c1CN(c1ccc(NC(=O)c3occc3C)cc1Cl)C2=O`, for which the fraction unbound in data set [1] and in data set [3] was below 0.01 in each case. In data set [2], the negative logarithm of the EC50 (pEC50) was below 5.00.
As for `Cc1ccoc1C(=O)Nc1ccc(N2Cc3cccnc3C2=O)c(Cl)c1`, the free fraction (fraction unbound) in data set [1] and in data set [3] was below 0.01 throughout. The negative-log EC50 (pEC50) in data set [2] was below 5.00.
Take `Cc1ccoc1C(=O)Nc1ccc(N2C(=O)c3ccccc3C2(C)C)c(Cl)c1`: the fraction unbound in data set [1] and in data set [3] was below 0.01 each time. In data set [2], the pEC50 is 5.16. Moreover, the EC50 in data set [2] was 7080 nM. Further, the %max in data set [4] stood at 76%.
Turning to `Cc1ccoc1C(=O)Nc1ccc(N2C(=O)CCc3ccccc32)c(Cl)c1`, the Stability entry in the data set on Plasma [5] is “Stable”. Further, in the data set with Plasma [6], the Stability result is “Stable”. For the same compound, in data set [2], the negative logarithm of the EC50 (pEC50) is 5.89 and the EC50 is 1320 nM. Further, the %max in data set [4] turned out to be 107%.
With `Cc1ccoc1C(=O)Nc1ccc(N2Cc3ncccc3C2=O)c(Cl)c1`, the free fraction (fraction unbound) in data set [1] and in data set [3] was below 0.01 in each case. Besides, in data set [2], the pEC50 was below 5.00.
With `Cc1ccoc1C(=O)Nc1ccc(N2Cc3c(C)cccc3C2=O)c(Cl)c1`, the free fraction (fraction unbound) in data set [1] was below 0.01. In data set [2], the pEC50 is 5.97 and the EC50 was 1100 nM. Moreover, the unbound share (fraction unbound) in data set [3] is below 0.01. Also, the %max in data set [4] amounted to 89%.
On to `Cc1ccoc1C(=O)Nc1ccc(N2Cc3c(F)cccc3C2=O)c(Cl)c1`, for which the fraction unbound in data set [1] is below 0.01. Moreover, in data set [2], the negative logarithm of the EC50 (pEC50) was 6.06 and the EC50 is 891 nM. The unbound share (fraction unbound) in data set [3] is below 0.01. For the same compound, the %max in data set [4] is 82%.
Regarding `Cc1ccoc1C(=O)Nc1ccc(N2Cc3c(Br)cccc3C2=O)c(Cl)c1`, the fraction unbound in data set [1] and in data set [3] was below 0.01 each time. Further, in data set [2], the negative-log EC50 (pEC50) was 6.41. Besides, in data set [4], the %max came to 99%.
Consider `Cc1ccoc1C(=O)Nc1ccc(N2Cc3nccnc3C2=O)c(Cl)c1`, for which the free fraction (fraction unbound) in data set [1] and in data set [3] was below 0.01 in each case. In addition, the pEC50 in data set [2] is below 5.00.
For the compound `Cc1ccoc1C(=O)Nc1ccc(N2Cc3c(C#N)cccc3C2=O)c(Cl)c1`, the free fraction (fraction unbound) in data set [1] and in data set [3] was below 0.01 each time. For the same compound, the pEC50 in data set [2] is 5.68. The EC50 in data set [2] is 2140 nM. In data set [4], the %max is 107%.
Consider `Cc1ccoc1C(=O)Nc1ccc(N2Cc3cc(Cl)ccc3C2=O)c(Cl)c1`, for which the free fraction (fraction unbound) in data set [1] and in data set [3] was below 0.01 in each case. In data set [2], the pEC50 was below 5.00. For the same compound, the %max in data set [4] came to 58%.
In the case of `Cc1ccoc1C(=O)Nc1ccc(N2C(=O)c3ccccc3C2=O)cc1F`, the Ratio EC50 in the data set with T-Rex 293 is above 793.
Turning to `Cc1ccoc1C(=O)Nc1ccc(N2C(=O)c3cccc(F)c3C2=O)c(Cl)c1`, the Ratio EC50 in the data set on T-Rex 293 worked out at 35.
In the case of `O=C(Nc1ccc(N2C(=O)c3cccc(Cl)c3C2=O)c(Cl)c1)c1ncccc1Cl`, the pEC50 in data set [7] was below 5.00.
As for `Cc1ccoc1C(=O)Nc1ccc(N2Cc3cccnc3C2)c(Cl)c1`, the pEC50 in data set [2] was 5.02. Also, the %max in data set [4] came out at 78%.
`Cc1ccc2c(c1)C(=O)N(c1ccc(NC(=O)c3occc3C)c(F)c1)C2=O`: the pEC50 in data set [2] is 7.59. The Ratio EC50 with T-Rex 293 was above 450. Moreover, the %max in data set [4] was 70%.
Regarding `Cc1cccnc1C(=O)Nc1ccc(N2Cc3cccc(Cl)c3C2=O)c(Cl)c1`, in data set [2], the negative-log EC50 (pEC50) was below 5.00. Moreover, the %max in data set [4] was found to be 78%.
